Results on ten molecules are retold here after ChEMBL document CHEMBL1157130, “Cytotoxic naphthoquinones from Alkanna cappadocica ( perpendicular)” (J Nat Prod, 2010).

Structures are written as SMILES.

One may read the IC50 as the concentration that inhibits the measured activity by half.

One assay relates to HT-29. Briefly: Cytotoxicity against human HT-29 cells after 48 hrs by MTT assay. The assay is classed as functional, cell-based. The following applies: HT-29, 48 h. Put shortly:
(§1)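 Cells grown in RPMI 1640 or DMEM-Ham's F12 with 10% FBS, 2 mmol/L L-glutamine, penicillin/streptomycin, at 37 °C, 5% CO2. Exponential-phase cells seeded at 6000/well, incubated 24 h, then exposed 48 h to 0.1–10 µM compound (DMSO ≤0.1% final). MTT 0.5 mg/mL added for 3 h, formazan dissolved in DMSO, read at 570-690 nm. IC50 from % viability; three independent assays, triplicate wells.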
On the technique in general: Tetrazolium assays rely on reduction of a dye to a coloured formazan, in cell work by metabolically active cells.

The next assay concerns MDA-MB-231. Briefly: Cytotoxicity against human MDA-MB-231 cells after 48 hrs by MTT assay. The assay is classed as functional, cell-based. The following applies: MDA-MB-231, 48 h. Put shortly: as §1
A further assay deals with PC-3. The experiment in a line: Cytotoxicity against human PC3 cells after 48 hrs by MTT assay. The assay is classed as functional, cell-based. The settings on record: PC-3, 48 h. The method in brief:
as §1

A further assay deals with AU565. The experiment in a line: Cytotoxicity against human AU565 cells after 48 hrs by MTT assay. The assay is classed as functional, cell-based. The settings on record: AU565, 48 h. The method in brief: as §1
Another assay deals with HepG2. Briefly: Cytotoxicity against human HepG2 cells after 48 hrs by MTT assay. The assay is classed as functional, cell-based. The following applies: HepG2, 48 h. The method in brief:
as §1

The subject of a further assay is LNCaP. Briefly: Cytotoxicity against human LNCAP cells after 48 hrs by MTT assay. The assay is classed as functional, cell-based. The method in brief: as §1
A further assay deals with MCF7. The experiment in a line: Cytotoxicity against human MCF7 cells after 48 hrs by MTT assay. The assay is classed as functional, cell-based. The following applies: MCF7, 48 h. The method in brief: as §1
Another assay has as its system HeLa. Briefly: Cytotoxicity against human HeLa cells after 48 hrs by MTT assay. The assay is classed as functional, cell-based. Put shortly:
as §1

The next assay has as its system SK-BR-3. Briefly: Cytotoxicity against human SKBR3 cells after 48 hrs by MTT assay. The assay is classed as functional, cell-based. The settings on record: SK-BR-3, 48 h. Put shortly: as §1
The subject of a further assay is DU-145. Briefly: Cytotoxicity against human DU145 cells after 48 hrs by MTT assay. The assay is classed as functional, cell-based. The following applies: DU-145, 48 h. The method in brief: as §1
The next assay concerns SAOS-2. Briefly: Cytotoxicity against human Saos2 cells after 48 hrs by MTT assay. The assay is classed as functional, cell-based. The settings on record: SAOS-2, 48 h. The method in brief:
as §1

Assay [1] is described as follows: Cytotoxicity against human Hep3B cells after 48 hrs by MTT assay. The assay is classed as functional, cell-based, Hep 3B2. Put shortly:
as §1

A further assay relates to Vero. Briefly: Cytotoxicity against african green monkey Vero cells after 48 hrs by MTT assay. The assay is classed as cell-based. The settings on record: Chlorocebus sabaeus. Put shortly: as §1
The subject of a further assay is NIH3T3. Briefly: Cytotoxicity against mouse 3T3 cells after 48 hrs by MTT assay. The assay is classed as cell-based. The following applies: NIH3T3, 48 h. The method in brief:
as §1

For the molecule `COc1ccc(O)c2c1C(=O)C=C([C@H](CC=C(C)C)OC(=O)C=C(C)C)C2=O`, the IC50 in the assay on HT-29 was determined as 0.59 µM; with MDA-MB-231 it was 0.26 µM; in the assay with PC-3, 0.42 µM; in the assay with AU565, 0.75 µM; with HepG2, 0.97 µM; in the assay on LNCaP it was 11.4 µM. The IC50 is 14.8 µM in the assay with MCF7; 0.82 µM in the assay on HeLa; 0.83 µM in the assay with SK-BR-3; 8.55 µM in the assay with DU-145; 14.5 µM in the assay with SAOS-2; 11.8 µM in assay [1]. In addition, the half-inhibitory concentration (IC50) stood at 0.79 µM in the assay on Vero and 4.67 µM in the assay with NIH3T3.
In the case of `COc1ccc(O)c2c1C(=O)C(CCC=C(C)C)=CC2=O`, the IC50 stood at 5.98 µM in the assay with HT-29; 5.11 µM in the assay with MDA-MB-231; 7.48 µM with PC-3; 7.08 µM in the assay on AU565; 8.05 µM in the assay on HepG2; 11.1 µM in the assay with LNCaP. The IC50 stood at 11.9 µM in the assay on MCF7; 6.38 µM in the assay on HeLa; 6.52 µM with SK-BR-3; 12.1 µM in the assay with DU-145; 12.5 µM in the assay with SAOS-2; 24.5 µM in [1]. For the same molecule, the IC50 in the assay with Vero is 6.39 µM; with NIH3T3 it was 6.57 µM.
As to `COc1ccc(O)c2c1C(=O)C=C([C@H](CC=C(C)C)OC(C)=O)C2=O`, the IC50 in the assay with HT-29 was 0.62 µM; in the assay on MDA-MB-231, 0.09 µM; with PC-3 it was 0.78 µM; in the assay on AU565, 0.59 µM; in the assay on HepG2, 0.87 µM; in the assay on LNCaP it was 11 µM. The concentration for half-maximal inhibition (IC50) with MCF7 turned out to be 14.1 µM; with HeLa, 0.66 µM; with SK-BR-3 it was 0.44 µM; in the assay with DU-145, 7.41 µM; in the assay on SAOS-2 it was 13.8 µM; in [1], 10.2 µM. The values for the IC50 with Vero and in the assay on NIH3T3 were 0.59 µM and 0.66 µM, respectively.
In the case of `COc1ccc(O)c2c1C(=O)C=C(CCC=C(C)C)C2=O`, the IC50 is 5.09 µM in the assay with HT-29; 1.19 µM in the assay with MDA-MB-231; 6.81 µM in the assay on PC-3; 0.88 µM in the assay on AU565; 7.64 µM with HepG2; 10.9 µM with LNCaP. Further, the IC50 is 16 µM in the assay on MCF7; 0.91 µM in the assay on HeLa; 2.2 µM in the assay on SK-BR-3; 8.71 µM with DU-145; 20.4 µM with SAOS-2; 15.8 µM in [1]. Further, the IC50 in the assay on Vero worked out at 0.98 µM; with NIH3T3, 5.18 µM.
Take `CC(C)=CC[C@H](OC(=O)C=C(C)C)C1=CC(=O)c2c(O)ccc(O)c2C1=O`: the half-maximal inhibitory concentration (IC50) in the assay with HT-29 is 0.8 µM; in the assay with MDA-MB-231, 0.32 µM; in the assay with PC-3, 1.1 µM; with AU565, 0.62 µM; in the assay on HepG2, 1 µM; with LNCaP, 11.3 µM. Besides, the IC50 in the assay with MCF7 is 5.15 µM; with HeLa, 0.96 µM; in the assay with SK-BR-3 it was 0.68 µM; with DU-145, 4.81 µM; with SAOS-2, 0.84 µM; in [1], 4.09 µM. The IC50 was 0.32 µM in the assay on Vero and 0.77 µM in the assay on NIH3T3.
For the molecule `CC(=O)O[C@@H](CC=C(C)C)C1=CC(=O)c2c(O)ccc(O)c2C1=O` [ACETYLALKANNIN], the 50% inhibitory concentration (IC50) was 10.5 µM in the assay on HT-29; 8.47 µM in the assay on MDA-MB-231; 11 µM in the assay on PC-3; 0.88 µM with AU565; 7.41 µM with HepG2; 11.5 µM in the assay with LNCaP. For the same molecule, the half-maximal inhibitory concentration (IC50) in the assay on MCF7 was determined as 7.05 µM; with HeLa, 6.75 µM; in the assay with SK-BR-3, 1.66 µM; with DU-145 it was 6.65 µM; in the assay on SAOS-2 it was 4.93 µM; in assay [1], 6.06 µM. Moreover, the IC50 is 0.76 µM in the assay with Vero and 7.73 µM in the assay with NIH3T3.
With `CC(C)=CC[C@H](O)C1=CC(=O)c2c(O)ccc(O)c2C1=O` [ALKANNIN], the IC50 was 4.03 µM in the assay on HT-29; 4.27 µM in the assay with MDA-MB-231; 3.25 µM in the assay on PC-3; 0.9 µM in the assay on AU565; 3.8 µM in the assay with HepG2; 10.7 µM with LNCaP. Further, the IC50 with MCF7 was determined as 3.06 µM; in the assay with HeLa, 0.91 µM; in the assay on SK-BR-3, 0.78 µM; with DU-145, 5.02 µM; with SAOS-2 it was 2.31 µM; in assay [1], 3.84 µM. In addition, the IC50 in the assay with Vero amounted to 0.7 µM; with NIH3T3, 5.21 µM.
For `CC(C)=CCCC1=CC(=O)c2c(O)ccc(O)c2C1=O` [DEOXYSHIKONIN], the half-inhibitory concentration (IC50) in the assay with HT-29 is 5.12 µM; in the assay with MDA-MB-231 it was 5.08 µM; with PC-3 it was 4.29 µM; in the assay on AU565, 0.92 µM; in the assay with HepG2, 0.9 µM; in the assay on LNCaP, 12.2 µM. In addition, the 50% inhibitory concentration (IC50) in the assay on MCF7 is 0.79 µM; with HeLa, 0.85 µM; with SK-BR-3, 0.69 µM; with DU-145, 1.24 µM; in the assay on SAOS-2, 0.85 µM; in assay [1], 6.02 µM. The values for the IC50 with Vero and in the assay on NIH3T3 were 0.66 µM and 5.84 µM, respectively.
With `COc1cccc2c1C(=O)c1c(O)c3c(c(O)c1C2=O)C[C@@](O)(C(=O)CO)C[C@@H]3O[C@H]1C[C@H](N)[C@H](O)[C@H](C)O1` [DOXORUBICIN], the IC50 in the assay on HT-29 came out at 2.05 µM; in the assay on MDA-MB-231, 2 µM; with PC-3 it was 3.16 µM; with NIH3T3 it was 3.7 µM.
For the molecule `COc1cc([C@@H]2c3cc4c(cc3[C@@H](O[C@@H]3O[C@@H]5CO[C@@H](C)O[C@H]5[C@H](O)[C@H]3O)[C@H]3COC(=O)[C@H]23)OCO4)cc(OC)c1O` [ETOPOSIDE], the IC50 with HT-29 came to 30.4 µM; in the assay on MDA-MB-231 it was 23.2 µM; with PC-3, 69.5 µM; in the assay on NIH3T3, 63 µM.
